Assay results reported in ChEMBL document CHEMBL1149111, “Design and synthesis of a fluoroindolocarbazole series as selective topoisomerase I active agents. Discovery of water-soluble 3,9-difluoro-12,13-dihydro-13-[6-amino-beta-D-glucopyranosyl]-5H,13H-benzo[b]- thienyl[2,3-a]pyrrolo[3,4-c]carbazole- 5,7(6H)-dione (BMS-251873) with curative antitumor …” (J Med Chem, 2004).

Assays:
[1] = Ratio for cytotoxicity against camptothecin resistant P388/CPT45 cells to that of parental P388 cells; assay type: functional, Mus musculus
Summary of the method: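 Cytotoxicity after 3-day continuous exposure by tetrazolium dye conversion, read at 450 nm, in camptothecin-resistant P388/CPT45 cells and parental P388 cells; value is IC50 in P388/CPT45 divided by IC50 in P388.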

[2] = target: T1, DNA topoisomerase 1 (Homo sapiens) (UniProt P11387); assay: Ratio of effective concentration for inducing single strand breaks in the DNA substrate by topoisomerase I compared to camptothecin
T1 sequence (whole entry): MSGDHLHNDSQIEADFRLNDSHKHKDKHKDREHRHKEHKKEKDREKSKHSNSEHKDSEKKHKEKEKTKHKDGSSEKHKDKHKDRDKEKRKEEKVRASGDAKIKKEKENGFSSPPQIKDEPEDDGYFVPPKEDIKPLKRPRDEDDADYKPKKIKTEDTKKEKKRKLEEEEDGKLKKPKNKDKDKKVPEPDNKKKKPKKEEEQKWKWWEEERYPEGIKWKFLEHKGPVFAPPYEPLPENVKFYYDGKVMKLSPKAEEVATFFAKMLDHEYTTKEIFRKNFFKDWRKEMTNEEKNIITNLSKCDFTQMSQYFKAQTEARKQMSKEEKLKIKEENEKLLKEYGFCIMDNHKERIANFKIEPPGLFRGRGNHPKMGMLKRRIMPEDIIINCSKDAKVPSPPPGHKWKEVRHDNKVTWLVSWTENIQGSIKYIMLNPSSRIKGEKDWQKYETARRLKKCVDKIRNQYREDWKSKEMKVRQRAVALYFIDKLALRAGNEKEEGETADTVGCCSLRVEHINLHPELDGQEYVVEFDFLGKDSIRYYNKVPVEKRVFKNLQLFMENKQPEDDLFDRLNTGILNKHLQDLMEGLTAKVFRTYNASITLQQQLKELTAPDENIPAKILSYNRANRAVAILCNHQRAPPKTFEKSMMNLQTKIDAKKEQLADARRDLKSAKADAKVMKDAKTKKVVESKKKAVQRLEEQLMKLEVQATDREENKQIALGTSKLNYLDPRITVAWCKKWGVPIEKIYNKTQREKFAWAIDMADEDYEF
Summary of the method: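 Topoisomerase I-mediated single-strand breaks in DNA substrate assayed by a modified Hsiang protocol; median effective concentration (EC50) for break induction divided by camptothecin EC50 measured in the same experiment.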

P388 = assay: In vitro cytotoxic concentration against P388 murine leukemia cells was determined; assay type: functional, cell-based; conditions: Mus musculus
Summary of the method: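 P388 murine leukemia cells exposed continuously to compound for 3 days; proliferation measured by soluble tetrazolium/formazan conversion (absorbance 450 nm). IC50 = concentration reducing absorbance to 50% of untreated control cells; reported as mean.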

[3] = Volume of distribution of compound in plasma was determined at 5 mg/Kg; assay type: ADME, organism-based; conditions: mouse, read-out: Vds
[4] = Half life of compound was determined in plasma of mice at 5 mg/Kg; assay type: ADME, organism-based; conditions: mouse
Mus musculus [5] = assay: Area under curve was determined for the compound at 5 mg/Kg; assay type: ADME, organism-based; conditions: in vivo
Mus musculus [6] = assay: Inhibitory concentration of compound was determined after intravenous administration in mice after 8 hours of exposure at 5 mg/Kg; assay type: ADME, organism-based
[7] = Plasma clearance at 5 mg/Kg; assay type: ADME, organism-based; conditions: mouse
[8] = Volume of distribution of compound in plasma was determined at 24 mg/Kg; assay type: ADME, organism-based; conditions: mouse, read-out: Vds
[9] = Half life of compound was determined in plasma of mice at 24 mg/Kg; assay type: ADME, organism-based; conditions: mouse
Mus musculus [10] = assay: Inhibitory concentration of compound was determined after intravenous administration in mice after 8 hours of exposure at 24 mg/Kg; assay type: ADME, organism-based
Mus musculus [11] = assay: Area under curve was determined for the compound at 24 mg/Kg; assay type: ADME, organism-based; conditions: in vivo
[12] = Plasma clearance at 24 mg/Kg; assay type: ADME, organism-based; conditions: mouse

Ratio [2]	SMILES	Ratio [1]	IC50 (P388)	also measured
2	O=C1NC(=O)c2c1c1c3ccc(F)cc3[nH]c1c1c2c2ccc(F)cc2n1C1OC(CO)C(O)C(O)C1O (stereo not given)	8.7	260 nM	
> 600	Cn1c2cc(F)c(F)cc2c2c3c(c4c5cc(F)c(F)cc5n(C5OC(CO)C(O)C(O)C5O)c4c21)C(=O)NC3=O (stereo not given)	>1	> 8720 nM	
3.1	O=C1NC(=O)c2c1c1c3ccccc3[nH]c1c1c2c2ccc(F)cc2n1C1OC(CO)C(O)C(O)C1O (stereo not given)	4.6	392 nM	
1.5	O=C1NC(=O)c2c1c1c3ccccc3oc1c1c2c2cc(F)ccc2n1C1OC(CO)C(O)C(O)C1O (stereo not given)	13.6	529 nM	
1	CN1C(=O)c2c(c3c4cc(F)ccc4n(C4OC(CO)C(O)C(O)C4O)c3c3[nH]c4ccc(F)cc4c23)C1=O (stereo not given)	>10.8	862 nM	
0.09	O=C1NC(=O)c2c1c1c3cc(F)ccc3sc1c1c2c2cc(F)ccc2n1C1OC(CO)C(O)C(O)C1O (stereo not given)	232.5	10 nM	Vd [3]: 1.27 L/kg; half-life [4]: 7.6 h; AUC (Mus musculus [5]): 0.068 uM hr ml-1; IC50 (Mus musculus [6]): 150 nM; clearance [7]: 9.33 mL/min/kg
0.22	O=C1NC(=O)c2c1c1c3cc(F)ccc3[nH]c1c1c2c2cc(F)ccc2n1C1OC(CO)C(O)C(O)C1O (stereo not given)	182.7		Vd [8]: 0.1 L/kg; half-life [9]: 1.6 h; IC50 (Mus musculus [10]): 860 nM; AUC (Mus musculus [11]): 0.17 uM hr ml-1; clearance [12]: 3.6 mL/min/kg
0.22	NN1C(=O)c2c(c3c4cc(F)ccc4n(C4OC(CO)C(O)C(O)C4O)c3c3[nH]c4ccc(F)cc4c23)C1=O (stereo not given)	196.9	20 nM	
0.69	O=C1NC(=O)c2c1c1c3cc(F)c(F)cc3[nH]c1c1c2c2cc(F)c(F)cc2n1C1OC(CO)C(O)C(O)C1O (stereo not given)	67.1	7 nM	
1.7	O=C1NC(=O)c2c1c1c3cc(F)ccc3[nH]c1c1c2c2ccccc2n1C1OC(CO)C(O)C(O)C1O (stereo not given)	31.7	101 nM	
2.2	O=C1NC(=O)c2c1c1c3ccccc3sc1c1c2c2cc(F)ccc2n1C1OC(CO)C(O)C(O)C1O (stereo not given)	>51.3	155 nM	
0.27	O=C1NC(=O)c2c1c1c3cc(F)ccc3oc1c1c2c2cc(F)ccc2n1C1OC(CO)C(O)C(O)C1O (stereo not given)	63.7	114 nM	
0.48	CN1C(=O)c2c(c3c4cc(F)ccc4n(C4OC(CO)C(O)C(O)C4O)c3c3sc4ccc(F)cc4c23)C1=O (stereo not given)	14.1	236 nM	
0.08	O=C1c2c(c3c4cc(F)ccc4n(C4OC(CO)C(O)C(O)C4O)c3c3[nH]c4ccc(F)cc4c23)C(=O)N1O (stereo not given)	19.6	35 nM	
> 200	O=C1NC(=O)c2c1c1c3ccc(F)cc3[nH]c1c1c2c2ccccc2n1C1OC(CO)C(O)C(O)C1O (stereo not given)	11.4	98 nM	
6.6	O=C1NC(=O)c2c1c1c3ccccc3[nH]c1c1c2c2cc(F)ccc2n1C1OC(CO)C(O)C(O)C1O (stereo not given)	>9.5	1040 nM	

SMILES	Ratio [2]	Ratio [1]	IC50 (P388)	also measured
O=C1NC(=O)c2c1c1c3cccc(Cl)c3[nH]c1c1c2c2cccc(Cl)c2n1C1OC(CO)C(O)C(O)C1O (stereo not given)	> 500	1.26	540 nM	
